Measurements reported in ChEMBL document CHEMBL1158850, “Structure-activity relationship and classification of flavonoids as inhibitors of xanthine oxidase and superoxide scavengers” (J Nat Prod, 1998).
Activity calls are given as the source filed them. No cut-off for these calls is given here.

Assays:
[1] = Antioxidant activity assessed as superoxide-scavenging activity by nitrite method; assay type: functional
[2] = biological target: Xanthine dehydrogenase/oxidase (Homo sapiens, UniProt P47989); assay: Inhibition of xanthine oxidase assessed as decrease in uric acid production by spectrophotometry
How it was run: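 Flavonoid at various concentrations with 50 µM xanthine, 0.2 mM hydroxylamine and 0.1 mM EDTA. Stopped with HCl, then uric acid read as absorbance at 290 nm against an enzyme-free blank. IC50 by linear regression.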

[3] = Prooxidant effect assessed as superoxide production by nitrite method; assay type: functional
How it was run: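 Xanthine oxidase (6.25 mU/mL, in 200 mM phosphate buffer pH 7.50) generated superoxide from 50 µM xanthine with 0.2 mM hydroxylamine and 0.1 mM EDTA, plus flavonoid at various concentrations. Incubated 30 min at 37 °C. Superoxide read by the nitrite method: stood 30 min at room temperature, then absorbance at 550 nm. Levels compared with control experiments; IC50 from linear regression.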

Sequence of Xanthine dehydrogenase/oxidase (P47989 whole entry): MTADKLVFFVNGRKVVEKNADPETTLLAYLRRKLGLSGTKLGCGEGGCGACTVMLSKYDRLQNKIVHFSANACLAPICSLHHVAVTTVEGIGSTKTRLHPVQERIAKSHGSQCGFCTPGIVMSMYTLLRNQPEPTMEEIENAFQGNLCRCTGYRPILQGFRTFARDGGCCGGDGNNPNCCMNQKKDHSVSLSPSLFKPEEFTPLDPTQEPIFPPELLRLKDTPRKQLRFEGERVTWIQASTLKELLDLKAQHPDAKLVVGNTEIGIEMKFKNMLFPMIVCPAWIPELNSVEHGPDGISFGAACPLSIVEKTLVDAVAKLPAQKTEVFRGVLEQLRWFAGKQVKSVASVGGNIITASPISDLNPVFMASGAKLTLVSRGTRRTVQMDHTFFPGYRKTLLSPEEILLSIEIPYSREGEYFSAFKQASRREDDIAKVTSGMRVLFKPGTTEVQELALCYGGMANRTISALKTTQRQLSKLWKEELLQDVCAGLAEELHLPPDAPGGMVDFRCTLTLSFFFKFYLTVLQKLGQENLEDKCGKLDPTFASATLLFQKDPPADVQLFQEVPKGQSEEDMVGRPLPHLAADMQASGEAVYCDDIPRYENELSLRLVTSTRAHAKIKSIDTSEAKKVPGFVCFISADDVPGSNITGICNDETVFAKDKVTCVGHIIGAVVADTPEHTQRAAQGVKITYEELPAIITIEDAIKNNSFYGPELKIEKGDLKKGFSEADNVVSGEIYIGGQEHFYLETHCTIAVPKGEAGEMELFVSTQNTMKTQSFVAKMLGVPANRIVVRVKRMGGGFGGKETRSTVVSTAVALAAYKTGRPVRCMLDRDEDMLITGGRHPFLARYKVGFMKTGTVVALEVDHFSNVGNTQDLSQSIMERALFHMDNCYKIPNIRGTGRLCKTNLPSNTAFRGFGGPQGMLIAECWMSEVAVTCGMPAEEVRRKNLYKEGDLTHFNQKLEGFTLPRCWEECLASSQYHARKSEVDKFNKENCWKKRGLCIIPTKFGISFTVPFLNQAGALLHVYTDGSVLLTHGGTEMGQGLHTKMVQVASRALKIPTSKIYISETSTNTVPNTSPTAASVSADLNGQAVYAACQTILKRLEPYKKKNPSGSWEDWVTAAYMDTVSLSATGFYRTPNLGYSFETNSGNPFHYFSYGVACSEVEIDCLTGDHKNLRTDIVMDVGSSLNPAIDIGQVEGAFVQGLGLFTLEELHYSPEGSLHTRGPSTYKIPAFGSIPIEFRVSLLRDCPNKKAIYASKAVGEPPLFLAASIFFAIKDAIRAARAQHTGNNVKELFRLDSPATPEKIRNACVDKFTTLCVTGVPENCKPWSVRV

Row | SMILES | IC50 [1] [nM] | IC50 [2] [nM] | Activity [3]
1 | O=C1c2c(O)cc(O)cc2OC(c2ccc(O)c(O)c2)C1O (racemic) [TAXIFOLIN] | 1730 |  | 
2 | O=C1CC(c2ccc(O)cc2)Oc2ccccc21 (configuration not stated) [4'-HYDROXY-FLAVANONE] | > 18000 | > 30000 | 
3 | O=c1cc(-c2ccccc2)oc2cc(O)ccc12 [7-HYDROXYFLAVONE] | > 100000 | 38000 | Active
4 | Oc1cc(O)c2c(c1)O[C@H](c1ccc(O)c(O)c1)[C@H](O)C2 [(-)-EPICATECHIN] | 1590 | > 100000 | 
5 | Oc1ncnc2[nH]ncc12 [ALLOPURINOL] | 230 |  | 
6 | O=c1cc(-c2ccc(O)cc2)oc2cc(O)cc(O)c12 [APIGENIN] | 1330 | 700 | 
7 | O=c1cc(-c2ccccc2)oc2cc(O)c(O)c(O)c12 [BAICALEIN] | 2720 | 2790 | 
8 | O=c1cc(-c2ccccc2)oc2cc(O)cc(O)c12 [CHRYSIN] | 1870 | 840 | 
9 | COc1cc(-c2cc(=O)c3c(O)cc(O[C@@H]4O[C@H](CO)[C@@H](O)[C@H](O)[C@H]4O[C@@H]4O[C@@H](C)[C@H](O)[C@@H](O)[C@H]4O)cc3o2)ccc1O [CHRYSOERIOL-7-O-NEOHESPERIDOSIDE] | > 100000 | > 100000 | 
10 | Oc1cc(O)c2c(c1)O[C@H](c1ccc(O)c(O)c1)[C@@H](O)C2 [CIANIDANOL] | 1610 | > 100000 | 
11 | COc1cc2oc(-c3ccc(O[C@@H]4O[C@H](CO)[C@@H](O)[C@H](O)[C@H]4O)cc3)cc(=O)c2c(O)c1OC [CIRSIMARIN] | > 100000 | > 100000 | 
12 | Oc1cc(O)c2c(c1)O[C@H](c1cc(O)c(O)c(O)c1)[C@H](O)C2 [EPIGALLOCATECHIN] | 480 | > 100000 | 
13 | O=c1c(O)c(-c2ccc(O)c(O)c2)oc2cc(O)ccc12 [FISETIN] | 1840 | 4330 | 
14 | O=c1c(O)c(-c2ccccc2)oc2ccccc12 [FLAVONOL] | > 100000 | > 100000 | 
15 | O=c1c(O)c(-c2ccccc2)oc2cc(O)cc(O)c12 [GALANGIN] | 6740 | 1800 | 
16 | COc1cc(-c2oc3cc(O)cc(O)c3c(=O)c2O)ccc1O [ISORHAMNETIN] | 2750 | 2510 | 
17 | O=c1c(O)c(-c2ccc(O)cc2)oc2cc(O)cc(O)c12 [KAEMPFEROL] | 840 | 1060 | 
18 | C[C@@H]1O[C@@H](O[C@H]2[C@H](Oc3cc(O)c4c(=O)cc(-c5ccc(O)c(O)c5)oc4c3)O[C@H](CO)[C@@H](O)[C@@H]2O)[C@H](O)[C@H](O)[C@H]1O [LONICERIN] | 2370 | 11900 | 
19 | O=c1cc(-c2ccc(O)c(O)c2)oc2cc(O)cc(O)c12 [LUTEOLIN] | 1130 | 550 | 
20 | O=c1c(O)c(-c2ccc(O)cc2O)oc2cc(O)cc(O)c12 [MORIN] | 9100 | 10100 | 
21 | O=c1c(O)c(-c2cc(O)c(O)c(O)c2)oc2cc(O)cc(O)c12 [MYRICETIN] | 330 | 2380 | 
22 | O=C1C[C@@H](c2ccc(O)cc2)Oc2cc(O)cc(O)c21 [NARINGENIN] | > 50000 | > 50000 | 
23 | C[C@@H]1O[C@@H](OC[C@H]2O[C@@H](Oc3c(-c4ccc(O)cc4)oc4cc(O)cc(O)c4c3=O)[C@H](O)[C@@H](O)[C@@H]2O)[C@H](O)[C@H](O)[C@H]1O [NICOTIFLOROSIDE] | 3400 | 14800 | 
24 | COc1ccc(-c2cc(=O)c3c(OC)c(OC)c(OC)c(OC)c3o2)cc1OC [NOBILETIN] | > 100000 | > 100000 | 
25 | COc1cc(O)c2c(=O)c(O)c(-c3ccc(OC)c(O)c3)oc2c1 [OMBUINE] | 2600 | 7700 | 
26 | O=c1c(O)c(-c2ccc(O)c(O)c2)oc2cc(O)cc(O)c12 [QUERCETIN] | 1630 |  | 
27 | C[C@@H]1O[C@@H](Oc2c(-c3ccc(O)c(O)c3)oc3cc(O)cc(O)c3c2=O)[C@H](O)[C@H](O)[C@H]1O [QUERCITRIN] | 8100 | > 100000 | 
28 | C[C@@H]1O[C@@H](OC[C@H]2O[C@@H](Oc3c(-c4ccc(O)c(O)c4)oc4cc(O)cc(O)c4c3=O)[C@H](O)[C@@H](O)[C@@H]2O)[C@H](O)[C@H](O)[C@H]1O [RUTIN] |  | 52200 | 
29 | COc1ccc(-c2cc(=O)c3c(OC)c(OC)c(OC)c(OC)c3o2)cc1 [TANGERETIN] | > 100000 | > 100000 | 
30 | O=C(/C=C/c1ccc(O)cc1)OC[C@H]1O[C@@H](Oc2c(-c3ccc(O)cc3)oc3cc(O)cc(O)c3c2=O)[C@H](O)[C@@H](O)[C@@H]1O [TILIROSIDE] | > 100000 | > 100000 | 
